According to ChEMBL document CHEMBL3992538, “Hybrids of thienopyrimidinones and thiouracils as anti-tubercular agents: SAR and docking studies” (Eur J Med Chem, 2017):
In brackets after ≈: the same amount, converted by molar mass.

Assays:
[1] = test system: Mycobacterium tuberculosis; assay: Antitubercular activity against active stage of Mycobacterium tuberculosis H37Ra ATCC 25177 after 8 days by XTT reduction menadione assay; assay type: functional; conditions: H37Ra ATCC 25177, 192 h
Summary of the method: (§1)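 M. tuberculosis H37Ra (ATCC 25177), grown to log phase (OD 1.0) in M. pheli medium from -70°C stock, subcultured once before inoculation. Incubation 8 days (active) or 12 days (dormant). XRMA read-out as absorbance at 470 nm.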

[2] = Selectivity index, ratio of GI50 for human HeLa cells to MIC for dormant stage of Mycobacterium tuberculosis H37Ra ATCC 25177 infected in human THP1 cells; assay type: toxicity, cell-based; conditions: read-out: Selectivity Index
Summary of the method: (§2)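 Selectivity index is the cytotoxic GI50 against the named human cell line divided by the antimycobacterial value. Activity counted as specific when SI >10.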

[3] = Selectivity index, ratio of GI50 for human PANC1 cells to MIC for dormant stage of Mycobacterium tuberculosis H37Ra ATCC 25177; assay type: toxicity; conditions: PANC-1 cells, read-out: Selectivity Index; summary of the method: as §2
[4] = Cytotoxicity against human PANC1 cells assessed as growth inhibition by MTT assay; assay type: cell-based; conditions: PANC-1 cells
Summary of the method: (§3)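 MTT assay in duplicate on THP-1 leukaemia, A549 lung adenocarcinoma, PANC-1 pancreatic adenocarcinoma and HeLa cervical carcinoma cells, all obtained from ECCC.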

[5] = Selectivity index, ratio of GI50 for human PANC1 cells to MIC for active stage of Mycobacterium tuberculosis H37Ra ATCC 25177; assay type: toxicity; conditions: PANC-1 cells, read-out: Selectivity Index; summary of the method: as §2
[6] = Selectivity index, ratio of GI50 for human HeLa cells to MIC for dormant stage of Mycobacterium tuberculosis H37Ra ATCC 25177; assay type: toxicity, cell-based; conditions: read-out: Selectivity Index; summary of the method: as §2
[7] = Cytotoxicity against human HeLa cells assessed as growth inhibition by MTT assay; assay type: cell-based; summary of the method: as §3
[8] = Selectivity index, ratio of GI50 for human A549 cells to MIC for dormant stage of Mycobacterium tuberculosis H37Ra ATCC 25177 infected in human THP1 cells; assay type: toxicity, cell-based; conditions: read-out: Selectivity Index; summary of the method: as §2
[9] = Selectivity index, ratio of GI50 for human HeLa cells to MIC for active stage of Mycobacterium tuberculosis H37Ra ATCC 25177 infected in human THP1 cells; assay type: toxicity, cell-based; conditions: read-out: Selectivity Index; summary of the method: as §2
[10] = test system: Mycobacterium tuberculosis; assay: Antitubercular activity against dormant stage of Mycobacterium tuberculosis H37Ra ATCC 25177 after 12 days by XTT reduction menadione assay; assay type: functional; conditions: H37Ra ATCC 25177, 288 h; summary of the method: as §1
[11] = Cytotoxicity against human A549 cells assessed as growth inhibition by MTT assay; assay type: cell-based; summary of the method: as §3
[12] = Selectivity index, ratio of GI50 for human A549 cells to MIC for dormant stage of Mycobacterium tuberculosis H37Ra ATCC 25177; assay type: toxicity; conditions: read-out: Selectivity Index; summary of the method: as §2
[13] = Selectivity index, ratio of GI50 for human A549 cells to MIC for active stage of Mycobacterium tuberculosis H37Ra ATCC 25177; assay type: toxicity; conditions: read-out: Selectivity Index; summary of the method: as §2
[14] = Cytotoxicity against human THP1 cells assessed as growth inhibition by MTT assay; assay type: cell-based; conditions: THP-1 cells; summary of the method: as §3
[15] = Selectivity index, ratio of GI50 for human HeLa cells to MIC for active stage of Mycobacterium tuberculosis H37Ra ATCC 25177; assay type: toxicity, cell-based; conditions: read-out: Selectivity Index; summary of the method: as §2
[16] = test system: Mycobacterium tuberculosis; assay: Antitubercular activity against active stage of Mycobacterium tuberculosis H37Ra ATCC 25177 infected in human THP1 cells after 8 days by nitrate reductase assay; assay type: functional; conditions: H37Ra ATCC 25177, 192 h
Summary of the method: (§4)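 Ex vivo test of H37Ra in THP-1 cells by nitrate reductase assay, absorbance read at 540 nm. Active stage incubated 8 days and dormant stage 12 days. H37Ra (ATCC 25177) grown in M. pheli medium to OD 1.0 and subcultured once from -70°C stock.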

[17] = Selectivity index, ratio of GI50 for human PANC1 cells to MIC for active stage of Mycobacterium tuberculosis H37Ra ATCC 25177 infected in human THP1 cells; assay type: toxicity, cell-based; conditions: PANC-1 cells, read-out: Selectivity Index; summary of the method: as §2
[18] = Selectivity index, ratio of GI50 for human A549 cells to MIC for active stage of Mycobacterium tuberculosis H37Ra ATCC 25177 infected in human THP1 cells; assay type: toxicity, cell-based; conditions: read-out: Selectivity Index; summary of the method: as §2
[19] = Selectivity index, ratio of GI50 for human PANC1 cells to MIC for dormant stage of Mycobacterium tuberculosis H37Ra ATCC 25177 infected in human THP1 cells; assay type: toxicity, cell-based; conditions: PANC-1 cells, read-out: Selectivity Index; summary of the method: as §2
[20] = test system: Mycobacterium tuberculosis; assay: Antitubercular activity against dormant stage of Mycobacterium tuberculosis H37Ra ATCC 25177 infected in human THP1 cells after 12 days by nitrate reductase assay; assay type: functional; conditions: H37Ra ATCC 25177, 288 h; summary of the method: as §4

| SMILES | MIC [1] [µg/mL] | selectivity ratio [2] | selectivity ratio [3] | GI50 [4] [µg/mL] | selectivity ratio [5] | selectivity ratio [6] | GI50 [7] [µg/mL] | selectivity ratio [8] | selectivity ratio [9] | MIC [10] [µg/mL] | GI50 [11] [µg/mL] | selectivity ratio [12] | selectivity ratio [13] | GI50 [14] [µg/mL] | selectivity ratio [15] | MIC [16] [µg/mL] | selectivity ratio [17] | selectivity ratio [18] | selectivity ratio [19] | MIC [20] [µg/mL] |
| --- | --- | --- | --- | --- | --- | --- | --- | --- | --- | --- | --- | --- | --- | --- | --- | --- | --- | --- | --- | --- |
| COc1cc(-c2nc(SCCCn3cnc4sc5c(c4c3=O)CCCC5)n(CCCn3cnc4sc5c(c4c3=O)CCCC5)c(=O)c2C#N)cc(OC)c1OC | > 30 | < 3 | > 3 | > 100 | > 3 | 3 | 89.6 (≈ 110 µM) | 3 | 3 | > 30 | 83.1 (≈ 102 µM) | < 3 | 3 | 81.4 (≈ 100 µM) | 3 | > 30 | > 3 | < 3 | > 3 | > 30 |
| COc1cc(-c2nc(SCCCn3cnc4sc5c(c4c3=O)CCCC5)n(CCC(F)(F)C(F)(F)C(F)(F)C(F)(F)C(F)(F)C(F)(F)F)c(=O)c2C#N)cc(OC)c1OC | > 30 | > 11 | > 8 | > 100 | > 3 | > 8 | > 100 | > 11 | > 3 | 11.7 (≈ 12.8 µM) | > 100 | > 8 | > 3 | > 100 | > 3 | > 30 | > 3 | > 3 | > 11 | 8.8 (≈ 9.65 µM) |
| COc1cc(-c2nc(SCCCn3cnc4sc5c(c4c3=O)CCCC5)n(Cc3c(F)c(F)c(F)c(F)c3F)c(=O)c2C#N)cc(OC)c1OC | > 30 | > 4 | > 4 | > 100 | > 3 | > 4 | > 100 | > 4 | > 3 | 28.3 (≈ 37.9 µM) | > 100 | > 4 | > 3 | > 100 | > 3 | > 30 | > 3 | > 3 | > 4 | 26.5 (≈ 35.5 µM) |
| N#Cc1c(-c2ccc(O)cc2)[nH]c(=S)[nH]c1=O | > 30 | < 3 | < 3 | 89.1 (≈ 363 µM) | 3 | 3 | 90.8 (≈ 370 µM) | 3 | 3 | > 30 | 87.4 (≈ 356 µM) | < 3 | 3 | 93 (≈ 379 µM) | 3 | > 30 | 3 | < 3 | < 3 | > 30 |
| CCCCCCCCCCCn1c(SCCCn2cnc3sc4c(c3c2=O)CCCC4)nc(-c2cc(OC)c(OC)c(OC)c2)c(C#N)c1=O | > 30 | > 3 | > 3 | > 100 | > 3 | > 3 | > 100 | > 3 | > 3 | > 30 | > 100 | > 3 | > 3 | > 100 | > 3 | > 30 | > 3 | > 3 | > 3 | > 30 |
| COc1cc(-c2nc(SCCCn3cnc4sc5c(c4c3=O)CCCC5)n(Cc3ccccc3)c(=O)c2C#N)cc(OC)c1OC | > 30 | 2 | 2 | 51.9 (≈ 79.1 µM) | 2 | 2 | 72.1 (≈ 110 µM) | > 3 | 2 | > 30 | > 100 | > 3 | > 3 | > 100 | 2 | > 30 | 2 | > 3 | 2 | > 30 |
